The results in this text go back to ChEMBL document CHEMBL4130395, “Meroterpenoids with Protein Tyrosine Phosphatase 1B Inhibitory Activity from a Hyrtios sp. Marine Sponge” (J Nat Prod, 2017).

Active and inactive are the calls of the source. The rule behind the calls is not given here.

The test system of data set [1] is HeLa. The data set can be described thus: Cytotoxicity against human HeLa cells at 30 uM after 48 hrs by MTS assay. The class given is cell-based. The method, boiled down: (§1)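 Cells seeded in 96-well plates and grown 24 h, then treated 48 h with compound dissolved in DMSO at a 30 μM working concentration. MTS (20 μL) added and incubated 2 h at 37 °C for viability read-out; method described as MTT assay.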
Background: Formazan colour is commonly taken as a measure of viable cells.

Data set [2] addresses T1, Tyrosine-protein phosphatase non-receptor type 1 (Homo sapiens) (UniProt P18031).
T1 sequence (whole entry): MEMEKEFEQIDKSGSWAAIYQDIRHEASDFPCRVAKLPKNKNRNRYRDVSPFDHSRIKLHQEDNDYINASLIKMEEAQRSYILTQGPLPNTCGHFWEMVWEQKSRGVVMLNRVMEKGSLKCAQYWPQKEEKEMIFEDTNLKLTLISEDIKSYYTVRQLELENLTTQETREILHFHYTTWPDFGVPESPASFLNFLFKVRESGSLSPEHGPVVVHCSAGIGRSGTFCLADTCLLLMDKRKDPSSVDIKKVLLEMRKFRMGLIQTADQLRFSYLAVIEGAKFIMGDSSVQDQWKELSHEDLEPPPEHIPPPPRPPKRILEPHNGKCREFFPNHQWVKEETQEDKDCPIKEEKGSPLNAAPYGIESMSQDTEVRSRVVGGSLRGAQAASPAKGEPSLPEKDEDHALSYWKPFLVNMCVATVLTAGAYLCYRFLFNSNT
The data set is described as follows: Inhibition of PTP1B (unknown origin) at 30 uM using p-nitrophenyl phosphate as substrate measured after 30 mins. The method in brief: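 30 nM PTP1B with 2 mM pNPP in 50 mM MOPS buffer, pH 6.5, with or without compound, 37 °C for 30 min. Stopped with 1 M NaOH; released pNP read at 405 nm absorbance. Oleanolic acid as positive control; IC50 from sigmoidal variable-slope dose-response fit.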

Data set [3] has as its system HL-60. The data set is described as follows: Cytotoxicity against human HL60 cells at 30 uM after 48 hrs by MTS assay. The data set is classed as cell-based. The following applies: hl-60, 48 h. The method in brief:
as §1

Data set [4] has as its system RPMI-8226. The data set is described as follows: Cytotoxicity against human RPMI8226 cells at 30 uM after 48 hrs by MTS assay. The data set is classed as cell-based. The following applies: rpmi-8226, 48 h. The method in brief:
as §1

Data set [5] deals with HepG2. The data set is described as follows: Cytotoxicity against human HepG2 cells at 30 uM after 48 hrs by MTS assay. Conditions: hepg2, 48 h. The data set is classed as cell-based. The method in brief:
as §1

For data set [6], the target named is T2, Tyrosine-protein phosphatase non-receptor type 1 (Homo sapiens, UniProt P18031).
T2 sequence (P18031 whole entry): T1 sequence (whole entry)
The data set can be described thus: Inhibition of PTP1B (unknown origin) using p-nitrophenyl phosphate as substrate measured after 30 mins.

Consider `C=C1CCC[C@H]2[C@]3(C)Cc4oc(=O)cc(OC)c4[C@]3(C)CC[C@]12C`, for which the Activity result in data set [1], in data set [3], in data set [4] and in data set [5] was “Non-Toxic” in each case. Besides, the inhibition result in data set [2] is “inactive”.
`C=C1CCC[C@H]2[C@](C)(Cc3c(O)c(O)cc4nc(C)oc34)[C@@H](C)CC[C@]12C`: the Activity entry in data set [1], in data set [3], in data set [4] and in data set [5] was “Non-Toxic” in each case. In addition, the IC50 in data set [6] is 4.8 µM.
Turning to `C=C1CCC[C@@]23OC4=C(C[C@]2(C)[C@@H](C)CC[C@]13C)C(=O)C(OC)=CC4=O`, the Activity result in data set [1], in data set [3], in data set [4] and in data set [5] was “Non-Toxic” throughout. In data set [2], the inhibition result was “inactive”.
For the compound `C=C1CCC[C@H]2[C@](C)(Cc3c(O)c(O)cc4ncoc34)[C@@H](C)CC[C@]12C` [NAKIJINOL B], the Activity result in data set [1], in data set [3], in data set [4] and in data set [5] was “Non-Toxic” each time. Further, the inhibition result in data set [2] is “inactive”.

As usually defined, the IC50 is the concentration that gives 50% inhibition. A higher IC50 goes with weaker potency.
